Source: PubChem BioAssay (several laboratories)
TNF necrop inh: inhibitors of TNF-alpha induced necroptosis in Jurkat FADD-/- cells. Jurkat FADD-/- TNF necroptosis rescue, ATP luminescence, 24 h; 0 = TNF only, 100 = no-TNF cells. activation (protection from cell death), % at 10 µM. 220,000 tested, 0.068% active. AID 463075;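 active = activation, meaning protection from cell death, of at least 50% relative to plate controls; inactive = activation below 50%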;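 also: necroptosis triggered by 40 ng/mL TNF-alpha added together with compound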
M18AAP inhibitor: PfM18AAP enzyme inhibition. recombinant PfM18AAP, H-Glu-NHMec fluorogenic cleavage. AID 1822. inhibition, % at 7.35 µM. 290,000 tested, 1.2% active;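 active = inhibition above the campaign mean inhibition over all tested compounds plus 3 SD, cut at about 28% in these data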;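 also: 0% = plate median of test compound wells and 100% = 2 mM ZnCl2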
Hep lipid drop: modulators of hepatic lipid droplet formation; AML12 mouse hepatocytes, oleate lipid droplets, BODIPY imaging; inhibition, % at 6.5 µM; 240,000 tested, 0.4% active; AID 1656;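 active = lipid droplet intensity inhibited by at least 50%, with more than 500 cells counted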
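Material – AML12 mouse liver cells · Also added – oleate loading, 100 µM · Compound dosing – 6.5 µM single-point dosing · Times – overnight treatment with compound plus oleate · Measured by – fluorescence imaging, 20x objective, two fields per well · Read-out – percent inhibition of filter-corrected integrated lipid droplet intensity per well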
Tb hexokinase: blocks Trypanosoma brucei hexokinase 1 activity | recombinant TbHK1, G6PDH-coupled NADH A340 | inhibition, % at 10 µM | AID 1430 | 220,000 tested, 0.11% active;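 active = inhibition of 50% or more in the single-dose primary screen; inactive = inhibition below 50%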
RBBP9 inhibitor: blocks human serine hydrolase RBBP9; O75884; recombinant RBBP9, FP-Rh probe fluorescence polarization; inhibition, % at 7.94 µM; 220,000 tested, 0.2% active;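 active = inhibition above the campaign mean of all tested compounds plus 3 SD, cut at about 14% in these data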;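 also: plate controls were DMSO wells with RBBP9 for no effect and wells lacking RBBP9 protein for full effect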
Target sequence (O75884 whole entry, looked up): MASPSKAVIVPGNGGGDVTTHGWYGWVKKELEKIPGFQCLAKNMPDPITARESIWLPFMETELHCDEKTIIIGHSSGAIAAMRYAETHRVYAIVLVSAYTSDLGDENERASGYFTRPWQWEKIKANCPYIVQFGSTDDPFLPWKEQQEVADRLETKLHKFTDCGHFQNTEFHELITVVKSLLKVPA
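Measured by – fluorescence polarization · Test system – RBBP9 protein · Input – 2.5 µM RBBP9 dispensing solution, before mixing · Measure – percent inhibition from mP, scaled between DMSO and no-protein wells · Benchmarks – DMSO-treated enzyme wells and wells lacking RBBP9 · Times – preincubation 30 min plus labeling 45 min at 25 °C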
L929 necroptosis: blocks zVAD induced death of L929 cells | 220,000 tested, 0.38% active | AID 1377 | viability rescue, % at 10 µM | L929 zVAD necroptosis rescue, ATP luminescence, 24 h; with zVAD 60 µM;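 active = activation, scaled between plate controls, above about 75%, limit read from the data; inactive = activation under that limit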;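 also: 0% = zVAD with DMSO and 100% = DMSO alone without zVAD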
* = called active by the depositor; · = no result shown. Shown are actives, neighbours in structure and some others; about 2% of the full set was active somewhere.

SMILES	TNF necrop inh	M18AAP inhibitor	Hep lipid drop	Tb hexokinase	RBBP9 inhibitor	L929 necroptosis
COc1ccc(-c2nc3ccccc3c(=O)n2NC(=O)Cc2ccccc2)cc1	2	-7	-2	0	3	1
CC(C)C(Nc1ccc(S(=O)(=O)N2CCOCC2)cc1[N+](=O)[O-])C(=O)O (stereo unspecified)	0	-2	-10	1	2	1
COc1ccc(C(=O)NC(=S)N2CC(C)OC(C)C2)cc1OC (stereo unspecified)	2	1	-5	-1	-7	1
O=C(NC(=S)NNC(=O)c1ccc(Cl)cc1Cl)c1cccnc1	0	38*	-7	26	-7	1
O=C(Nc1ccccc1Cl)NC1(C(=O)N2CCCCC2)CCCCC1	1	1	21	6	3	-1
Cc1cccc(N2CSC3=C(C#N)C(c4ccc(C)o4)CC(=O)N3C2)c1 (stereo unspecified)	-3	33*	·	0	-1	0
COc1nc(C)nc(NC(=O)NS(=O)(=O)c2ccc(C)cc2)n1	4	1	1	4	3	1
CCOC(=O)COc1ccc2ccccc2c1/C=C/[N+](=O)[O-]	1	37*	3	0	-10	0
CCN=c1scc(C)n1/N=C/c1cc(Br)c(O)c(Br)c1	0	30*	-4	-6	3	1
O=c1cc(CO)oc(CN2CCN(c3cccc(C(F)(F)F)c3)CC2)c1O	-1	29*	-1	-14	-8	0
O=[N+]([O-])c1cccc(S(=O)(=O)NCC2CC3CCC2C3)c1 (stereo unspecified)	·	13	12	·	·	·
O=C1/C(=C\c2ccc(O)c(O)c2)SC(=S)N1Cc1ccccc1	·	48*	8	·	·	·
COc1cc(C)ccc1S(=O)(=O)n1nc(C)cc1C	-1	-7	-31	2	-5	-1
O=C(CSc1nc2ccccc2c(=O)[nH]1)Nc1ccccc1C(F)(F)F	·	-8	10	·	·	·
CCOc1c(O)ccc(/C=C2\SC(=S)NC2=O)c1[N+](=O)[O-]	1	37*	-9	-9	13	1
CC1=C(C(=O)OCCBr)C(c2cccc3ccccc23)NC(=O)N1 (stereo unspecified)	·	1	·	·	·	·
CCOC(=O)c1ccc(NC2OC(=O)c3ccccc32)cc1 (stereo unspecified)	-2	-6	-15	-4	-7	0
Cc1cc[n+](-c2[nH]c(=O)sc2/C=N/NC([S-])=Nc2ccccc2)cc1C	2	32*	-2	-47	0	1
Cc1nnc(SCC(=O)c2ccc(Cl)cc2)n(N)c1=O	0	14	-9	-31	18*	23
Cc1cccc(NS(=O)(=O)c2cn(C)c(=O)n(C)c2=O)c1C	·	-9	-10	·	·	·
COC(=O)CN(c1cc(Cl)ccc1OC)S(=O)(=O)c1ccc(C)cc1	-8	-2	0	-9	-9	0
CN1c2ccccc2C(C)(C)C12C=Cc1cc(O)ccc1O2 (stereo unspecified)	-8	30*	·	-4	-53	0
COC(=O)c1ccc(N2C(=O)CC(N3CCOCC3)C2=O)cc1 (stereo unspecified)	1	-3	·	-7	-5	1
Cc1occc1C(=O)Nc1cccc([N+](=O)[O-])c1C	-3	14	16	-11	2	0
Oc1ccc(/C=N/Nc2cc(N3CCOCC3)nc(N3CCOCC3)n2)cc1O	2	56*	-7	-37	-7	66
SMILES	TNF necrop inh	M18AAP inhibitor	Hep lipid drop	Tb hexokinase	RBBP9 inhibitor	L929 necroptosis
CCN1CCN(C2=C(NS(=O)(=O)c3ccc(C)cc3)C(=O)c3ccccc3C2=O)CC1	·	31*	-15	·	·	·
O=[N+]([O-])c1ccc(/C=N/Nc2ncc(Br)cn2)cc1	·	12	-23	·	·	·
CCN1C(=O)[C@@H]2[C@H](C1=O)[C@@H]1C(=O)Nc3ccccc3C(=O)N1[C@@H]2c1cccc(Cl)c1	·	5	13	·	·	·
CCOc1ccc(NC(=O)CCn2c(=O)[nH]c3ccsc3c2=O)cc1	1	0	4	-4	-5	0
Cc1cc(O)c(C=O)c2c1C(=O)Oc1c(CO)c(O)c3c(c1O2)C(O)OC3=O (stereo unspecified)	2	14	7	22	32*	1
O=C(NNS(=O)(=O)c1ccc(Br)cc1)c1csnn1	0	30*	13	-1	9	1
Oc1ccccc1/C=N/Nc1nccnc1Cl	-13	23	-86	-26	0	31
O=C(CN1CCN(C(c2ccccc2)c2ccccc2)CC1)N1N=CCC1c1ccccc1 (stereo unspecified)	68*	1	12	-9	-4	0
CCC(=O)NNc1nc2c(F)cccc2s1	0	31*	9	-1	2	1
O=C1CCC/C(=N/NC(=O)c2cc(NS(=O)(=O)c3cccs3)cc(NS(=O)(=O)c3cccs3)c2)C1	3	30*	0	-12	8	0
CN(C)CCCNc1cc(C(C)(C)C)nc2c(-c3ccc(Cl)cc3)cnn12	-27	1	4	-32	-6	6
CC(=O)Nc1cccc(NC(=S)Nc2cccc(Cl)c2C)c1	0	31*	3	0	11	1
NC1=NC(=O)C(Cc2ccc(F)cc2)S1 (stereo unspecified)	·	-1	·	·	·	·
N#CC1=C(SCc2ccccc2)NC(=O)CC1c1ccc(O)cc1 (stereo unspecified)	-3	29*	-3	5	1	0
CCC(C)(C)n1nnnc1C(c1cc2ccc(C)cc2[nH]c1=O)N(Cc1cccnc1)Cc1ccco1 (stereo unspecified)	-5	22	62*	-11	-1	0
COc1ccc2nc3cc(Cl)ccc3c(Nc3cc(CN4CCCC4)c(O)c(CN4CCCC4)c3)c2n1	·	28*	-29	·	·	·
CC(C)c1nc2cc3ccccc3cc2[nH]1	-1	-14	·	-3	-3	13
COc1ccc(/C(C)=N/Nc2ccc(C(=O)O)cc2)c(OC)c1	1	29*	14	-1	4	2
Cc1ccc(C)c(/C=N/n2cc(-c3ccccc3)[nH]c2=S)c1	-6	29*	6	0	-9	-1
COc1ccc(-n2cc(C(=O)c3cc4ccccc4oc3=O)c(C(C)=O)n2)cc1	-6	0	-19	-8	2	0
O=C(COc1cccc2ccccc12)NNC(=O)CSCCO	1	31*	11	34	-6	1
O=C(COC(=O)c1ccc[nH]c1=O)NC1CCCc2ccccc21 (stereo unspecified)	1	-8	-3	-10	-6	0
Cc1cccnc1Nc1nc(-c2ccccn2)cs1	-10	-4	-95	-1	-5	-2
c1cc[n+](CCCC[n+]2ccccc2)cc1	·	5	12	·	·	·
CCN1CCN(S(=O)(=O)CC2(C)C3CCC2(C)C(=O)C3Br)CC1 (stereo unspecified)	1	-2	18	-4	-1	1
CCCn1nnc(NC(=O)c2ccc3c(c2)OCO3)n1	-1	-3	10	-9	-1	0
O=c1cnnc(N/N=C/c2c[nH]c3ccccc23)[nH]1	-2	29*	5	-27	4	2
